OXTR potentiator = potentiates the human oxytocin receptor response; CHO-OTR cells, Fluo-8 calcium fluorescence, potentiator mode; 0% = oxytocin EC15, 100% = EC100; activation, % at 3 µM; 320,000 tested, 0.061% active; AID 2445;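 active = activation above that plate's cutoff, the mean activation of tested compounds plus 3 SD, cut at about 6.6% in these data, passing the limit was not always enough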;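 also: 100% uses oxytocin at 75 nM as the full agonist control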
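System: human OTR in CHO cells; Also added: sub-maximal oxytocin, roughly EC15; Timing: compound 6 min at room temperature before oxytocin, 100 s read; Technique: Fluo-8 intracellular calcium fluorescence, ex 470-495, em 515-575 nm; Controls: oxytocin EC15 low and EC100 high; Replication: singlicate.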
TAAR1 agonist = agonists of human TAAR1 | activation, % at 3 µM | AID 624467 | 360,000 tested, 0.99% active | CHO RD-HGA16 TAAR1, Fluo-8 calcium fluorescence; vehicle wells 0%, saturating PEA agonist 100% | Q96RJ0;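 active = activation above the mean activation of all test compounds in the run plus 3 SD, cut at about 38% in these data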
Target sequence (Q96RJ0 whole entry, looked up): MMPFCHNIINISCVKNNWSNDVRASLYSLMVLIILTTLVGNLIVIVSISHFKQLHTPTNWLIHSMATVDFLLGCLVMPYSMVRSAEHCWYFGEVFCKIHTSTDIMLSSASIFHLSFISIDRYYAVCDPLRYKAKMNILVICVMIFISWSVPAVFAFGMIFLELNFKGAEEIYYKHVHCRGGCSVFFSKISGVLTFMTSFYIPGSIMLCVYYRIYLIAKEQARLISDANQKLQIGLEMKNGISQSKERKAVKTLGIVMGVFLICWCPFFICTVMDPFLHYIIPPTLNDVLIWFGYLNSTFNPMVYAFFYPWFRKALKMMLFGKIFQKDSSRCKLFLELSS
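System: CHO RD-HGA16 cells carrying human TAAR1 plus Gα16; Incubation: 17-24 h seeding, 75 min 37 °C dye, 30 min RT; Measured by: Fluo-8 fluorescence, 5 s baseline then 140 s kinetic read; Control set: DMSO and PEA EC100; Replication: single well for each compound.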
OXTR agonist = agonists of human oxytocin receptor; P30559; 320,000 tested, 0.32% active; activation, % at 3 µM; CHO-OTR cells, Fluo-8 calcium fluorescence; normalized: DMSO 0%, oxytocin 100%; AID 2435;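 active = activation above the mean of all tested compounds plus 3 SD, cutoff set per screening run, cut at about 20% in these data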;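 also: peak over basal fluorescence ratio from a 100 s FLIPR kinetic read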
V1R ag counter = activates human V1a receptor in oxytocin agonist counter-screen. CHO-V1R cells, Fluo-8 calcium fluorescence, agonist mode; 0% DMSO, 100% 3 nM vasopressin. P37288. 320,000 tested, 0.25% active. activation, % at 3 µM;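 active = activation above the mean activation of all tested compounds plus 3 SD, per screening run, cut at about 20% in these data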;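 also: signal is peak over basal fluorescence ratio across a 100 second FLIPR read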
TAAR1 antagonist = human TAAR1 antagonism. 360,000 tested, 1.5% active. inhibition, % at 3 µM. CHO RD-HGA16 TAAR1, Fluo-8 calcium fluorescence, antagonist. Q96RJ0;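 active = inhibition above a per-plate cutoff, the mean inhibition of test compounds on that plate plus 3 SD, cut at about 49% in these data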;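 also: 0% = DMSO plus EC80 beta-PEA response and 100% = DMSO alone without agonist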
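Test system – hTAAR1-expressing CHO RD-HGA16 cells, Gα16-coupled · Reagent – β-PEA at EC80 concentration, post-compound challenge · Compound dosing – 3 µM, single point · Timing – 140 s kinetic read after compound, 140 s after agonist · Detection – Fluo-8 intracellular calcium dye fluorescence, real-time kinetic reads · Control set – DMSO and EC80 PEA controls · Repeats – n of 1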
The depositor's hits bear a star; x = no result shown. Sampled rows, rich in hits. Any-hit rate of the full collection: about 2.3%.

SMILES | OXTR potentiator | TAAR1 agonist | OXTR agonist | V1R ag counter | TAAR1 antagonist
COc1ccc(NC(=O)COC(=O)c2c3c(nc4ccccc24)CCCC3)cc1Cl | -18 | 9 | -1 | 2 | 67*
CCOC(=O)C1=C(COC(=O)/C=C/c2ccccc2Cl)NC(=O)NC1C (centres undefined) | -11 | 7 | 0 | 3 | 40
CC1CC(C)CN(C(=O)CCc2ccccc2)C1 (centres undefined) | -5 | 12 | 0 | -1 | 6
COC(=O)C1=C(C)N(Cc2ccccc2)C(=NCc2ccccc2)N[C@H]1c1ccccc1 | -10 | 16 | 18 | 7 | 22
CCCCNC(=O)c1sc(=S)n2c1[nH]c(=O)c1ccc(C(=O)NCCc3ccc(OC)c(OC)c3)cc12 | -7 | x | -1 | 1 | x
O=[N+]([O-])c1c(Nc2ccc(O)cc2)cc(Cl)c2nonc12 | -11 | -4 | -2 | -2 | 63*
O=C(CCl)NC(Cc1ccccc1)C(=O)OCC(=O)c1ccc(-c2ccccc2)cc1 (centres undefined) | x | 5 | x | x | 60*
CC(=O)Nc1ccc(OC(=O)Cc2ccc(Cl)cc2)cc1 | -7 | 7 | 3 | 3 | -4
O=S(=O)(Nc1ccccc1Cl)c1ccc(NS(=O)(=O)c2cccs2)cc1 | -14 | 38* | 7 | 6 | 8
COc1cc(CNCCO)ccc1OCCc1ccccc1 | -11 | 5 | 0 | 2 | -18
Cc1ccc(N(C)S(=O)(=O)c2cccc(C(=O)OCC(=O)c3c(N)n(C)c(=O)n(C)c3=O)c2)cc1 | -10 | 18 | 10 | 6 | 66*
COc1ccc(-c2csc(NC(=O)CCn3cnc4ccccc4c3=O)n2)cc1OC | -8 | 20 | 5 | 1 | 55*
CN(C)S(=O)(=O)c1cccc(C(=O)OCC(=O)c2c(N)n(C)c(=O)n(C)c2=O)c1 | -5 | 1 | 1 | 0 | -1
O=C(c1ccco1)N1CCCC(c2nc(-c3ccc(S(=O)(=O)NCc4ccccc4)cc3)no2)C1 (centres undefined) | -14 | 16 | 12 | 11 | 59*
CC(=O)[C@@]1(O)Cc2c(O)c3c(c(O)c2[C@H](O[C@H]2C[C@H](N)[C@H](O)[C@H](C)O2)C1)C(=O)c1ccccc1C3=O | x | 66* | x | x | 44
COc1ccc(NC(=O)N(Cc2cc3cc(C)ccc3[nH]c2=O)CC2CCCO2)cc1 (centres undefined) | 2 | 0 | -2 | 0 | -15
Cc1noc(NS(=O)(=O)c2ccc(NC(=O)c3ccccc3NS(=O)(=O)c3ccc(F)c(F)c3)cc2)c1C | x | 12 | x | x | 1
COC(=O)C1=C(C)N(Cc2ccc(F)cc2)C(=S)NC1c1ccc(Cl)cc1 (centres undefined) | x | -1 | x | x | 17
O=C(c1nc2ccc(Cl)cn2c1CN1CCCC1)N1CCc2ccccc2C1 | -3 | 47* | 1 | 2 | -18
O=C(/C=C(\Nc1cccc(Cl)c1)c1ccccc1)c1ccccc1 | x | 4 | x | x | -19
COc1ccc(N(CC(=O)NCCSc2ccccn2)S(=O)(=O)c2ccccc2)cc1Cl | -10 | 9 | 2 | 1 | 18
CC(C)Oc1cc(F)ccc1-c1cc(C(=O)Nc2cccc(C(F)(F)F)c2)[nH]n1 | x | 1 | x | x | 55*
c1ccc(Nc2nc(NCC3CCCO3)c3ccccc3n2)cc1 (centres undefined) | -5 | 52* | 1 | 2 | 3
Cc1ccc(C2c3c(n[nH]c3C(C)C)C(=O)N2c2ccccc2)cc1 (centres undefined) | x | 14 | x | x | -57
O=C1CC(NS(=O)(=O)c2cc(F)ccc2F)CN1c1cccc(F)c1 (centres undefined) | -7 | 1 | 0 | 0 | -10
SMILES | OXTR potentiator | TAAR1 agonist | OXTR agonist | V1R ag counter | TAAR1 antagonist
CN(C)S(=O)(=O)c1ccc(Cl)c(NC(=O)COC(=O)c2cc(-c3ccccc3)nc3ccccc23)c1 | -12 | 4 | 0 | 2 | 52*
CC(=O)Nc1ccc(S(=O)(=O)N2CCC(C(N)=O)(N3CCCCC3)CC2)cc1 | -7 | 3 | 1 | 1 | -1
C#CCNC(=O)C1=C[C@H](c2cn(C(C)=O)c3ccccc23)C[C@H](OCc2ccc(CO)cc2)O1 | -13 | 44* | 9 | 4 | 49*
CCCOc1ccc(C(=O)Nc2ccc(N3CCOCC3)cc2N2CCOCC2)cc1OCC | x | 3 | x | x | 6
COc1ccc(-c2nnc(SCC(=O)N/N=C/c3ccccc3C(=O)O)n2-c2ccccc2)cc1 | -11 | 1 | -1 | 0 | -23
CCCCc1c(-c2ccc(OC)cc2)ncn1CCc1ccccc1OC | x | 24 | x | x | 50*
Cc1cccc(C(=O)Nc2ccccc2C(=O)OCC(=O)Nc2ccc(C#N)cc2)c1 | -4 | 10 | 0 | 3 | 58*
Cc1cc(C(C)(C)C)c(O)c(C(C)(C)C)c1 | -5 | 2 | 0 | 2 | -14
CCNC(=O)COC(=O)c1cc(S(=O)(=O)N2CCCc3ccccc32)ccc1Cl | -4 | 2 | 1 | 1 | -13
NC(=O)CCc1c[nH]c2ccccc12 | -4 | 3 | 2 | 1 | 7
CC(C)C[C@H]1CN=C(Nc2ccccc2)N1CCC1CCCC1 | -4 | 25 | 3 | 0 | -6
COc1ccc(-c2cc(C(=O)N3CCN(c4ccccn4)CC3)c3ccccc3n2)cc1 | 2 | 20 | 0 | 1 | 53*
C1CC1Cc1noc(CN2CCN(C3C4CC5CC(C4)CC3C5)CC2)n1 (centres undefined) | 2 | 2 | 0 | -1 | 2
Cc1ccc(NC(=O)Cn2nc(C(=O)O)c3ccccc3c2=O)c([N+](=O)[O-])c1 | -5 | 1 | 0 | 2 | -6
COc1cccc2c1C(=O)c1c(O)c3c(c(O)c1C2=O)C[C@@](O)(C(=O)CO)C[C@@H]3O[C@H]1C[C@H](N)[C@H](O)[C@H](C)O1 | -10 | 7 | 25* | 23* | 12
CSc1ccc(Cn2c(C)c(C(=O)NCc3ccccc3C(F)(F)F)sc2=O)cc1 | x | 2 | x | x | 52*
COc1ccc(CNC(=O)C[C@H]2C(=O)N(c3ccccc3)C[C@@H]2Cc2ccccc2)cc1 | -7 | 9 | -2 | 1 | 25
CCOC(=O)C1=C(COC(=O)/C=C/c2ccccc2F)NC(=O)NC1C (centres undefined) | -2 | 23 | 0 | 1 | 56*
COc1ccc(/C=C2\Sc3ccc(C(=O)N4CCN(Cc5ccccc5)CC4)cc3N(C)C2=O)cc1OC | -12 | 4 | 5 | 8 | 59*
Cc1cc(C)c2sc(N(CCCN(C)C)C(=O)c3ccc(S(=O)(=O)N(C)C4CCCCC4)cc3)nc2c1 | -15 | 41* | 13 | -1 | 19
